High-throughput results (PubChem BioAssay)
Many of the other results were omitted from the sample, so hits are more common in it than they were.
ROMK mod: ROMK potassium channel modulators, primary screen, cell-based, thallium flux, MLSMR library | ATP-sensitive inward rectifier potassium channel 1 (Homo sapiens), P48048 | Tet-inducible ROMK, thallium flux fluorescence; actives lie on both sides | B-score at 10 µM | actives 2% (n = 130,000) | AID 1918, 2009;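 active means signal ratio slope over the read window, or its plate-corrected B-score, at least 3 SD from the plate mean, either direction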;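 further: B-score of the F/F0 ratio slope over 7 to 12 s after thallium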
zfTRPN1 agonist: zebrafish TRPN1 channel agonists, primary screen, cell-based, HEK293, calcium fluorescence; HEK293 zebrafish TRPN1-YFP, Fluo-8 calcium fluorescence; 100% = response to 87 µM carbachol; activation, % at 3 µM; actives 0.18% (n = 220,000); AID 1424, 2008;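 active means activation above its plate's cutoff, the mean activation of test wells on that plate plus 3 SD, cut at about 19% in these data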
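Material: zebrafish TRPN1-YFP in HEK293 cells; Doses: single test compound dose, 3 µM nominal, 0.3% DMSO; Timing: dye loading 1 h at 37 °C, then 30 min room temperature; Technique: intracellular calcium fluorescence with Fluo-8; Benchmarks: high carbachol 87 µM, low DMSO alone.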
Biofilm kill mix: clotrimazole potentiators killing C. albicans biofilm, primary screen, 4-compound mixtures; C. albicans biofilm persisters + clotrimazole, fluorescence viability; primary screen in compound mixtures of four per well; inhibition, % at 7.6 µM; actives 0.02% (n = 120,000); AID 1242, 2008;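 active means inhibition above 30.3% in the primary screen of four-compound pools, then above 30% when the compound was retested; inconclusive means passed the primary limit but could not be retested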;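 further: compounds exposed to preformed 24 h biofilms for 48 h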
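Incubation: 24 h biofilm formation, then 48 h compound exposure, 37 °C | Material: C. albicans biofilms | Buffer or medium: RPMI/MOPS medium, pH 7.0 | Measured by: 2-h Alamar Blue fluorescence, 535/590 nm excitation/emission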
ABCG2 inh: ABCG2 efflux pump inhibitors, primary screen, multiplex with ABCB1, IgMXP3 cells, flow cytometry; Broad substrate specificity ATP-binding cassette transporter ABCG2 (Homo sapiens), Q9UNQ0; actives 0.1% (n = 190,000); JC-1 efflux; inhibition, % at 6.6 µM;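 active means inhibition above 80%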
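Times: 10 min at 25 °C | Test system: Two drug-resistant human cell lines, ABCG2 and ABCB1 | Quantity: 3 million cells/mL final, two lines in 1:1 ratio | Signal: Flow cytometry, 530 nm JC-1 signal | Dosing: Compound at 6.6 µM | Controls: Nicardipine and DMSO wells | Reagent: JC-1 as fluorescent efflux pump substrate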
TRPML3 ag: human TRPML3 channel agonists, primary screen, cell-based, HEK293 TRPML3-YFP, Fluo-8 calcium fluorescence, 3 µM | 100% = the carbachol control signal | actives 0.29% (n = 220,000) | activation, % at 3 µM;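 active means activation above its plate's cutoff, the mean activation of the plate's test wells plus 3 SD, cut at about 12% in these data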
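Material: TRPML3-YFP stable HEK293 cells | Dosing: One concentration, 3 µM nominal, 0.3% DMSO | Timing: 125 s total fluorescence read per well | Technique: Fluo-8 calcium dye fluorescence, ex 470-495, em 515-575 nm | Measure: Percent activation from peak-to-basal fluorescence ratio, scaled between DMSO and carbachol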
ABCB1 inh: ABCB1 efflux pump inhibitors, primary screen, cell-based, multiplex, flow cytometry, ABCG2 counter-screen. ATP-dependent translocase ABCB1 (Homo sapiens), P08183. CCRF-Adr cells, JC-1 efflux. inhibition, % at 6.6 µM. actives 0.067% (n = 190,000). AID 1326, 2008; in the data active means inhibition above about 40%;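 further: higher value means more JC-1 retained so stronger ABCB1 efflux block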
Target sequence (P08183 whole entry, looked up): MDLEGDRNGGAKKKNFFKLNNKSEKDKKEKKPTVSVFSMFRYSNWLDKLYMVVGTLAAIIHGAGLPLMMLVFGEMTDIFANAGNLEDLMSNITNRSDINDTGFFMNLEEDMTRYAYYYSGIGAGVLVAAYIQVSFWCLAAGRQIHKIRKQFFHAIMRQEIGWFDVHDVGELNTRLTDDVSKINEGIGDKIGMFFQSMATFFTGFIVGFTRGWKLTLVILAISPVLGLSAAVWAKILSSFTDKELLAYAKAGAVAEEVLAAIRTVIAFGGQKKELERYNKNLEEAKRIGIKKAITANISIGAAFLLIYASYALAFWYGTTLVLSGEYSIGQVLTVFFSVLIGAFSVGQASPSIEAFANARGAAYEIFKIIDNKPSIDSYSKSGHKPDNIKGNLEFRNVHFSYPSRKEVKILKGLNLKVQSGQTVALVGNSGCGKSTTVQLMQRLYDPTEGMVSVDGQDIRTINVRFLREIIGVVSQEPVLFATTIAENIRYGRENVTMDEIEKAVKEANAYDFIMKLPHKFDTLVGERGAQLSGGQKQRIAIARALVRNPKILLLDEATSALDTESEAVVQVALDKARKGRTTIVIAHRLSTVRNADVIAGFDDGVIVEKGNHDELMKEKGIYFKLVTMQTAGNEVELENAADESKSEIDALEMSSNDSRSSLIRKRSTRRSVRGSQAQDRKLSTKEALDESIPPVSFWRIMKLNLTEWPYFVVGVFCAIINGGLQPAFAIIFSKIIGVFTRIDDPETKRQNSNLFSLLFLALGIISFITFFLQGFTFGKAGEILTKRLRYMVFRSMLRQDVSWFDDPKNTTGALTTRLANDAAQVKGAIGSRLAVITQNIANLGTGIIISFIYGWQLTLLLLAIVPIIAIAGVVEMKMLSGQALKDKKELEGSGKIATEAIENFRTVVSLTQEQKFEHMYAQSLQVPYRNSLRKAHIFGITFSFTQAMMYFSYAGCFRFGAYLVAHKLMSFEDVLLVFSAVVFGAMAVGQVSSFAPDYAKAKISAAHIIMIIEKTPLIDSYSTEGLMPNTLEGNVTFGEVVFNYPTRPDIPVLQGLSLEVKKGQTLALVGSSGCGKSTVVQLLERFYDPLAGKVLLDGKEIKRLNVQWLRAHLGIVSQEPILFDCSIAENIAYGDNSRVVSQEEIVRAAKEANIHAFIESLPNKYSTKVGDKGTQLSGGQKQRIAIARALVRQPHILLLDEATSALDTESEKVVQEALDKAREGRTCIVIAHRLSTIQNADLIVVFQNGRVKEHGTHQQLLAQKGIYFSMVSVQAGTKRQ
ROMK hit retest: ROMK channel modulator hit retest, confirmation, cell-based, thallium flux, duplicate, resupplied hits; actives 54% (n = 3,000); normalized thallium flux (F/F0 slope) at 10 µM; shares compounds with ROMK mod; fluorescence ratio; hits give low values;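 active means Flux at 10 µM at least 3 SD below or above vehicle control mean in one or both replicates; inconclusive means no clear call, values can overlap the other calls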
Hits are given with their value; – = inactive; ? = inconclusive; · = not tested or not shown.

SMILES | ROMK mod | zfTRPN1 agonist | Biofilm kill mix | ABCG2 inh | TRPML3 ag | ABCB1 inh | ROMK hit retest
N#C/C(=C\c1cccc([N+](=O)[O-])c1)C(=O)NCC1CCCO1 (centres undefined) | -10.8 | – | – | – | – | – | 0.0418
O=C(NC1=NCCS1)NC12CC3CC(CC(C3)C1)C2 | · | – | · | – | – | – | 0.066
Cc1ccc(S(=O)(=O)N2CCCCC2)c(C)c1NS(C)(=O)=O | – | – | – | – | – | – | ·
O=[N+]([O-])c1cccc(/C=C/c2nc3ccc([N+](=O)[O-])cc3[nH]2)c1 | -5.2 | – | · | – | – | – | 0.042
Cc1cccc(NC(=S)N(CCN(C)C)Cc2cc3cccc(C)c3[nH]c2=O)c1 | – | – | – | – | – | – | ·
CCOc1cc(/C=C(/NC(C)=O)C(=O)O)cc(Cl)c1OCc1ccc(Br)cc1 | · | – | – | · | – | · | ·
CC(C)OC(=O)COc1cc(O)c2c(=O)cc(-c3ccccc3)oc2c1 | – | – | – | · | – | · | ·
Cc1cc(Br)ccc1-n1[nH]c(C)c(C=Nc2cccc3nsnc23)c1=O | – | – | – | – | – | – | ·
CCN1CCN(CC(=O)N2CCCC(C(=O)c3ccc(Oc4ccccc4)cc3)C2)CC1 (centres undefined) | – | – | – | – | – | – | ·
COc1ccc(CC(=O)NCc2n[nH]c(=S)n2-c2ccccc2OC)cc1 | – | – | – | – | – | – | ·
O=C(COc1ccc(Oc2ccccc2)cc1)NCc1cn2ccccc2n1 | 2.9 | – | – | – | – | – | –
CC(C)CN=C(NS(=O)(=O)c1ccccc1)C(Cl)(Cl)Cl | · | – | – | – | – | – | 0.05
COc1ccc(N2CCN(C(=O)c3cc4c(-c5cccc(OC)c5)nn(C)c4s3)CC2)cc1 | · | – | · | – | – | – | ·
Fc1ccc(-c2cc(C(F)(F)F)nc(NCc3cccs3)n2)cc1 | – | – | – | – | – | – | ·
CCCCCc1ccc(OCCC[n+]2ccccc2)c(CCCCC)c1 | · | – | – | · | – | · | 0.0602
O=C(O)CCN(CCC(=O)O)c1nnc(SCc2ccccc2)s1 | – | – | · | – | – | – | ·
Cc1cc(C(=O)CSc2nnnn2-c2ccc(O)cc2)c(C)n1Cc1ccc2c(c1)OCO2 | · | – | · | – | – | – | ?
CC(=O)c1ccc(N2CCN(C(=O)c3cc4c(-c5ccccc5F)nn(C)c4s3)CC2)cc1 | · | – | · | – | – | – | 0.0617
CC1(O)N(CCC(=O)Nc2cccc(F)c2)C(=O)OC12CCCCC2 (centres undefined) | – | – | – | – | – | – | ·
OC(COc1ccc2cc(Br)ccc2c1)CN1CCCC1 (centres undefined) | · | – | · | – | – | – | 0.0644
COc1cc(NC(=O)C2CCN(S(=O)(=O)c3ccc(Cl)cc3)CC2)ccc1-n1cnnn1 | · | – | · | – | – | – | 0.053
COC(=O)[C@@H]1C[C@@]2(O)[C@H](O)[C@H](O)[C@H](O)C[C@H]2N1Cc1ccc(C(F)(F)F)cc1 | · | · | – | · | · | · | ·
CC1(C)CC(NC(=S)Nc2ccc([N+](=O)[O-])cc2)CC(C)(C)N1 | – | – | – | – | – | – | ·
O=C(Nc1ccccc1Cl)c1csc(-c2cccnc2)n1 | 5.2 | – | – | · | – | · | 0.1
COC(=O)c1cc2c(C)c(C)c3ccccn3c-2c1C(=O)OC | – | – | · | – | – | – | ·
SMILES | ROMK mod | zfTRPN1 agonist | Biofilm kill mix | ABCG2 inh | TRPML3 ag | ABCB1 inh | ROMK hit retest
CC1CC2OC(=O)C3(C)CCCC(C)(C23)C1(O)CCc1ccoc1 (centres undefined) | – | – | – | · | – | · | ·
Cc1cc(C)c2cc(CN(CCCN(C)C)C(=S)NCc3ccccc3)c(=O)[nH]c2c1 | -3.7 | – | – | – | – | – | 0.054
CCOC(=O)c1ccc(Oc2cc(C)nc(Cl)n2)cc1 | · | – | – | · | – | · | ·
COc1ccccc1N1CCN(C(=O)CSc2ccccc2)CC1 | – | – | · | – | – | – | ·
CC(=O)N1CC=C2C(C#N)=C(N)C(C#N)(C#N)[C@H](c3ccoc3)[C@H]2C1 | – | – | · | – | – | – | ·
CCOC(=O)N/N=C/c1cc(C)n(-c2cccc3ccccc23)c1C | · | – | – | – | – | – | ·
O=C(NC(=O)c1ccccc1O)c1ccc2c(c1)CCO2 | · | – | – | · | – | · | ·
CCOc1ccc(N=C2NC(=O)S/C2=C\c2ccc(N(C)C)cc2)cc1 | · | – | · | – | – | – | ·
COc1ccccc1OCCn1c(C(C)O)nc2ccccc21 (centres undefined) | -4.94 | – | · | – | – | – | 0.0657
O=c1[nH]c2ccc(NC(=S)NCCc3ccccc3)cc2[nH]1 | · | – | – | · | – | · | ·
COc1ccc(/C=C2\NC(=O)C(C=NCc3ccccc3)=C2O)cc1 | · | – | – | – | – | – | ·
CN(CC(=O)O/N=C(\N)c1ccc([N+](=O)[O-])cc1)S(=O)(=O)c1ccccc1 | – | – | · | · | – | – | ·
COc1ccc(-n2cc(CNCc3cccnc3)c(-c3cccc(F)c3)n2)cc1 | – | – | – | – | – | – | ·
COc1ccccc1C1C([N+](=O)[O-])=CC([N+](=O)[O-])=CN1C (centres undefined) | -5 | – | – | – | – | – | 0.055
CCOC(=O)c1c(NC(=O)c2ccco2)sc2c1CCCCC2 | – | – | · | – | – | – | ·
O=c1c2c(nc3nc(NCc4ccccc4Cl)[nH]n13)CCC2 | – | – | – | – | – | – | ·
COc1ccc(/C=C/S(=O)(=O)NCc2ccccc2)cc1OC | – | – | – | – | – | – | ·
COc1cc(/C=C(/Sc2nnc(-c3ccc(F)cc3)o2)C(=O)O)ccc1OC(F)F | -11 | – | – | – | – | – | –
Cc1cccc(NC(=S)N(CCN(C)C)Cc2cc3cc(C)cc(C)c3[nH]c2=O)c1 | -4.9 | – | – | – | – | – | 0.06
COc1ccccc1/C=C/C1=NC(=C\C=C/c2ccccc2)/C(=O)O1 | – | – | – | – | – | · | ·
O=C(NC1=NCCS1)c1ccc(Cl)c(S(=O)(=O)N2CCOCC2)c1 | – | – | – | – | – | – | ·
CC1(C)CC(=O)C2=C(C1)Oc1nc3ccccc3cc1C2C(C#N)C#N (centres undefined) | -3.6 | – | · | – | – | – | 0.058
CCCC1=NN2C(=N)/C(=C\c3ccc(SCc4ccco4)o3)C(=O)N=C2S1 | -3.02 | – | · | – | – | – | 0.0533
